In this series the test system is MS2 coat protein. Kind of series: apparent Kd, MS2 coat protein; higher = weaker binding; RNA-MaP array; FMN 200 µM where present. An outline of the steps: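 Green signal was scaled to red-channel RNA signal and control-cluster median Fmax, and the apparent Kd was taken as the median of filtered per-cluster binding-curve fits. The binding series used SNAP-549-labelled MS2 coat protein from 0.7 or 1.5 nM, doubling to 3 µM, on designs transcribed by stalled E. coli RNA polymerase on Illumina sequencing-chip clusters. Each series ran without and then with constant ligand in 100 mM Tris-HCl pH 7.5, 80 mM KCl, 4 mM MgCl2, BSA, DTT, yeast tRNA and Tween-20.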

[1] abbreviates: designed as: OFF switch for flavin mononucleotide, no ligand.
Setting [2] is: ligand present: flavin mononucleotide, designed as: OFF switch for flavin mononucleotide.
[3] abbreviates: designed as: ON switch for flavin mononucleotide, no ligand.
Setting [4] is: ligand present: flavin mononucleotide, designed as: ON switch for flavin mononucleotide.

The values below come from the EternaBench riboswitch data.

For “UUUUCACAUGAGGAUCACCCAUGUGAGGAUAUGGUUUCGCUGGCCGUAGCCAGUGGAACCAGAAGGCGCGUGAU”, the “apparent Kd” value was found to be 0.0607 µM under setting [1] and 0.0664 µM under setting [2]. As for “ACAUGAGGAUCACCCAUGUUGAAUUAGGAUAUUUGACUGCACAUGAGGUUCUCCCAUGUUCUACCGGAGAAGGGAUUAAUAAUU”, the “apparent Kd” value by setting is: under setting [3], 0.549 µM; under setting [4], 0.24 µM. Turning to “CGGCGGAAAGGAUAUGCAGAAAUAUCAAAAUGUGGGCCACGACAUGAGGAUCACCCAUGUAGAAGGUUCAGCCG”, the “apparent Kd” value runs as follows: under setting [1], 0.0155 µM; under setting [2], 0.0127 µM.

On to “UAUAUUUUUAUAGGAUAUGGAUAUGAUGCAUAUCCAGAAGGGUGAUUAUAAUAUAAUCUAUACAUGAGGAUCACCCAUGUUUAU”, for which the “apparent Kd” value under setting [3] came to 0.242 µM and the “apparent Kd” value under setting [4] was found to be 0.072 µM. As for “UGUUGUUCAGGAUAUGAUGUAUAAUACAUGAGGAUCACCCAUGUGGGUCCUGAUUUGGCGUCAGAAGGGAAUGUUG”, the “apparent Kd” value was determined as 0.0883 µM under setting [1] and 0.146 µM under setting [2]. Consider “AAUAAACUCACAGGAUAUAGCAGAGGUCGCGUGUACUUACAGGCGACGAUGCUAGAAGGGUGACCACAUGAGGAUCACCCAUGU”, for which the “apparent Kd” value runs as follows: under setting [3], 0.961 µM; under setting [4], 0.153 µM. With “ACAUGAGGAUCACCCAUGUAACAUGUGAAUUAAUUCUUUAACAGAAGGCGAAUAUAUAACAUUGUCGAGGAUAUGUACUUAUGU”, the “apparent Kd” value under setting [1] amounted to 0.00985 µM and the “apparent Kd” value under setting [2] amounted to 0.00741 µM.

With “AAUAUAAGAGCUGGACUCAAAAGAACAUGAGGAUCACCCAUGUAGGAUAUCAGCACGAUAAGUGCUGAGAAGGACAACCAGCUC”, the “apparent Kd” value under setting [1] came out at 0.0144 µM and the “apparent Kd” value under setting [2] stood at 0.0152 µM.

For “UUAGAUUAUGAAGGAUAUGGAUCUUAUUAUUAACCAGAAGGUCAACUCAACAUGAGGAUCACCCAUGUAUAAAGGGUAUUAGUU”, the “apparent Kd” value reads like this: under setting [1], 0.134 µM; under setting [2], 0.132 µM.

“GAGAUGUGAGGAUAUCUGGACCGUGGAAGAGCCACGGUCCGAGAGAAGGCACAUGAGGAUCACCCAUGUGAUGA”: the “apparent Kd” value runs as follows: under setting [1], 0.0384 µM; under setting [2], 0.171 µM. In the same order, the values of “AGUAACAGAGGAUAUACUGUUUUAUGUGUUUAUUAUUUUAAACAUGAGGAUCACCCAUGUAGAAGGCUGAAUAA” are 0.0497 µM and 0.0404 µM. For “AGUCGGAGCAGAGGAUAUACAUGAGGAUCACCCAUGUAAUAAAGUGAAGCUUGGAAACAGGCAAUGUAGAAGGCUGCUCCGACA”, the “apparent Kd” value runs as follows: under setting [1], 0.0113 µM; under setting [2], 0.0686 µM.

Consider “GCAGGAUAAGUGAGGAUAUACCUAUGGAUACAUAGGUAGAAGGCACAUGAGGAUCACCCAUGUUCCUUGCCUGC”, for which the “apparent Kd” value by setting is: under setting [1], 0.013 µM; under setting [2], 0.0427 µM. With “UGAUAGGACAGAGGAUAUGCCGAUAGGAUCUAUUAUCGAAGAAUCCUCACAUGAGGAUCACCCAUGUAGAAGGCUGUCCUAUCU”, the “apparent Kd” value reads like this: under setting [1], 0.00932 µM; under setting [2], 0.0366 µM. Take “GGAUGACAUAGUCAUCCUUAACGAACAUGAGGAUCACCCAUGUAGGAUAUGCUACUCAAAGAGUAGCAGAAGGGUAUGUGUCUU”: the “apparent Kd” value by setting is: under setting [1], 0.0536 µM; under setting [2], 0.0563 µM. On to “UACACUACUGAGAAGGGAUACAUAUAAUUUUAGUCAGGAUAUCGAUACAGUGCAGCAUGAGGACAUGAGGAUCACCCAUGUAUU”, for which the “apparent Kd” value by setting is: under setting [3], 0.0223 µM; under setting [4], 0.0146 µM.

For “CCUCAGUAAGGAUAUCAGCUUAUAAGGUUGGUAAUGAGAGCUGAGAAGGUACAUGAGGAUCACCCAUGUUAGUU”, the “apparent Kd” value by setting is: under setting [1], 0.0271 µM; under setting [2], 0.0957 µM. Regarding “UACAGACAUGAGGAUCACCCAUGUAAGGAUAUCGGUACCGAUGGUAUAAUCUACUCGGCGAGAAGGUACAGUGU”, the “apparent Kd” value under setting [1] stood at 0.0232 µM and the “apparent Kd” value under setting [2] was 0.0267 µM.

Consider “AAUAUGUUGCAGAAGGCUAUAUUUUUUUAGUACCUCAUGACAUGAGGAUCACCCAUGUUUUUGUUGGAGGAUAUGCAAUAUAUU”, for which the “apparent Kd” value runs as follows: under setting [1], 0.00807 µM; under setting [2], 0.00756 µM. As to “GCUGUCGCUUGAGGAUAUGGUCAGCUUUGCUGACCAGAAGGCAUGUCAAUAGACAUGAGGAUCACCCAUGUAGUAAGGGCGGCU”, the “apparent Kd” value reads like this: under setting [3], 0.339 µM; under setting [4], 0.122 µM. With “UUAUUUAGUGUGAGGAUAUGCUGGUCGAUAGAUCAGCAGAAGGCACAUGAGGAUCACCCAUGUAAUAUAUUAAA”, the “apparent Kd” value reads like this: under setting [1], 0.0589 µM; under setting [2], 0.248 µM. Regarding “AGGACCAAAACAUCUACAUGAGGAUCACCCAUGUAUCGUAUGCAGGAUAUCCAUGGGUGGGCAGAGGAGAAGGGCAUUAAAAGA”, the “apparent Kd” value stood at 0.0616 µM under setting [3] and 0.124 µM under setting [4]. Turning to “GUGUACAGAGGAUAUACGGGAGCAUGGAAACAUGCAACCUCACAUGAGGAUCACCCAUGUAGAAGGCUGUACAC”, the “apparent Kd” value under setting [1] came to 0.162 µM and the “apparent Kd” value under setting [2] stood at 0.243 µM. On the same counts, the results for “UGUGCGUUGAUCUUCGAUCGGAGUACAUGAGGAUCACCCAUGUAGGAUAUUCAAAGACGCAGAUAGGAGAAGGACAUCGGAUUA” are 0.00963 µM and 0.00883 µM.

For “ACAUGAGGAUCUCCCAUGUAAAAUUAGGAUAUAUAACUGCACAUGAGGAUCACCCAUGUUUUACCGUAGAAGGGAUAAAUAAUU”, the “apparent Kd” value reads like this: under setting [3], 1.01 µM; under setting [4], 0.567 µM. As to “UCACGGGAUUGAGGAUAUAUAUUAAUUUUUACAAUAGAAGGCAAAUUUUUAGUUUUUUCACUUUACAUGAGGAUCACCCAUGUU”, the “apparent Kd” value by setting is: under setting [1], 0.0275 µM; under setting [2], 0.0255 µM. Consider “ACUGGUCGAGGAUAUACGUGACGUGCUUCGGCACGAGGUCUACAUGAGGAUCACCCAUGUAGAAGGCGACCAGU”, for which the “apparent Kd” value by setting is: under setting [1], 0.017 µM; under setting [2], 0.0539 µM. For the sequence “AAAAAGUCAGGAUAUACAAAAGUGCGAAAGCACAAAAGGAAACAUGAGGAUCACCCAUGUAGAAGGGACAAGAA”, the “apparent Kd” value runs as follows: under setting [1], 0.0326 µM; under setting [2], 0.0275 µM. On the same counts, the results for “AUACGCUGAGGAUAUACCAAAACAACAACCUCGUGUAUAAUACAUGAGGAUCACCCAUGUAGAAGGCAGUAAAC” are 0.0586 µM and 0.116 µM. As to “UUGGACGUCGUUGGAUAUGUAGGAUAUUCCUACAUGAGGAUCACCCAUGUUGACAUGGAAGAAGGACAGAAGGACGAUGUCCAU”, the “apparent Kd” value came to 0.196 µM under setting [3] and 0.00605 µM under setting [4]. On the same counts, the results for “AAUAAACUCACAGGAUAUAGCAGAGGUCGCGUGUACUUACAGGCGACGAGGCUAGAAGGGUGACCACAUGAGGAUCACCCAUGU” are 1.01 µM and 0.113 µM. With “CUUAUUUGAGGAUAUACGUCACCGUCUUCAUGAGUUCAAAUACAUGAGGAUCACCCAUGUAGAAGGCAAUUACU”, the “apparent Kd” value is, setting by setting: under setting [1], 0.0258 µM; under setting [2], 0.0394 µM.

Take “GCAGCGCUUGACAUGAGGAUCACCCAUGUUAGAUUGUUAUGUCAGGAUAUAGUCUAGAAACUAGACUAGAAGGGAUAUGCUGCU”: the “apparent Kd” value is, setting by setting: under setting [3], 0.29 µM; under setting [4], 0.0341 µM. Consider “GAAUUAUUACAGAAGGUGUUUUACAUGAGGAUCACCCAUGUUUUAUUGUUUAAAUUUGAUAUUUACAAGGAUAUGUACUAAUCU”, for which the “apparent Kd” value runs as follows: under setting [3], 0.0321 µM; under setting [4], 0.0243 µM. Turning to “GUAAAUCAUGUAGGAUAUGCAUGGCGAAGCUACGCAGAAGGACAUGAGGAUCACCCAUGUCUGUCCGUCUGCGUACAGACGGAC”, the “apparent Kd” value runs as follows: under setting [1], 0.0256 µM; under setting [2], 0.17 µM.

In the case of “ACGUCACAUGAGGAUCACCCAUGUCAGGCCGGACUAGGAUAUUAUCAUGCAGCGUGACCGUGAGAAGGAGUUGGAU”, the “apparent Kd” value came out at 0.104 µM under setting [3] and 0.0822 µM under setting [4]. Consider “AACUGAGCCCAAGGAUAUCCUCACUUCCACUACAUGAGGAUCACCCAUGUCAGAUCGUCUGUGUAGGAGAAGGUGGUGUACAUG”, for which the “apparent Kd” value came to 0.33 µM under setting [3] and 0.623 µM under setting [4]. As for “AUGGCGUGAGGAUAUGCGCAGGUUAACAUGAGGAUCACCCAUGUGGGCAUUGGUUUUCACGCAGAAGGUACGUUAA”, the “apparent Kd” value is 0.0145 µM under setting [1] and 0.0152 µM under setting [2]. As to “AAAUCGGCAGGAUAUACAUGAGGAUCACCCAUGUAAAUUUUUCGUUUAACUUGAAUGUGUAGAAGGGCCAUAAA”, the “apparent Kd” value is, setting by setting: under setting [1], 0.0256 µM; under setting [2], 0.0271 µM. Consider “GCUUGUAGAGGAUAUACAAGGGCCCAAGCGGCGAGAGCCGCACAUGAGGAUCACCCAUGUAGAAGGCUACUAUA”, for which the “apparent Kd” value reads like this: under setting [1], 0.192 µM; under setting [2], 0.499 µM. Take “UGAUCGAGAGAUCUUAGAUUCUGGUAGGAUAUACAUUAAAAGCGCUUUACAUGAGGAUCACCCAUGUAGAAGGACUAGAGUCUA”: the “apparent Kd” value is, setting by setting: under setting [1], 0.00751 µM; under setting [2], 0.00942 µM. Turning to “AUACAUGAGGAUCACCCAUGUUACUGGGUCUAUAUAGAACGUAGAAGGAUGUUUAUACACAUAACAUAGGAUAUACAAUAUUGU”, the “apparent Kd” value under setting [2] came to 0.0309 µM.

In the case of “CGCAACUCAGAUCUUUUGAACAUGAGGAUCACCCAUGUAUUGAGAAGGAGGAAGAAGAGAGAUUCCUAGGAUAUCAGAGUUGCG”, the “apparent Kd” value runs as follows: under setting [1], 0.00595 µM; under setting [2], 0.00581 µM. Turning to “CCUCAGUAAGGAUAUCAGCUUAUAGAGUUGGUAAUGAGAGCUGAGAAGGUACAUGAGGAUCACCCAUGUUAGUU”, the “apparent Kd” value was determined as 0.0218 µM under setting [1] and 0.0573 µM under setting [2].

Turning to “UGCAUGUCAGGAUAUCGUGCAUACAACGAAAGUUCUAUGUGCGAGAAGGGACAUGAGGAUCACCCAUGUCUUCG”, the “apparent Kd” value under setting [1] was found to be 0.024 µM and the “apparent Kd” value under setting [2] was 0.0674 µM. Regarding “AGUCGGCGAGGAUAUACAUGAGGAUCACCCAUGUGAUAUAGUGCACGCGUACGUGUACGUAGAAGGCGCUGACA”, the “apparent Kd” value under setting [1] was 0.0133 µM and the “apparent Kd” value under setting [2] was determined as 0.0401 µM.

“GAAACCUCAGGUUAAGGUUGACGACAUGAGGAUCACCCAUGUAGAAGGACCAAGGCGACCGUACGGUAGGAUAUACACGGGAGG”: the “apparent Kd” value under setting [1] turned out to be 0.0108 µM and the “apparent Kd” value under setting [2] worked out at 0.0249 µM. As to “AGUAGAUCAGGAUAUACAUAAAUGAUAAUUAUGUACCUUCUACAUGAGGAUCACCCAUGUAGAAGGGAUCUACA”, the “apparent Kd” value was 0.0131 µM under setting [1] and 0.0119 µM under setting [2].

The term apparent Kd denotes a dissociation constant that holds for the conditions of the assay.
